ChEMBL document CHEMBL4622973, “Discovery of Potent Small-Molecule SIRT6 Activators: Structure-Activity Relationship and Anti-Pancreatic Ductal Adenocarcinoma Activity” (J Med Chem, 2020)
pEC50, pIC50: −log10 of the molar value. The source made the active and inactive calls. No cut-off for these calls is given here.

Legend:
[1] = molecular target: T1, NAD-dependent protein deacylase sirtuin-6 (Homo sapiens, UniProt Q8N6T7); assay: Activation of N-terminal his-tagged human SIRT6 expressed in Escherichia coli M15 [pREP4] assessed as increase in deacetylation activity incubated for 2 hrs using Ac-RYQK(Myr)-AMC substrate by FDL assay relative to control
ASPC1 [2] = assay: Antiproliferative activity against human AsPC1 cells assessed as reduction in cell viability incubated for 72 hrs by MTT assay; assay type: functional, cell-based
How it was run: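 PDAC cells grown in DMEM or RPMI1640 with 10% FBS and penicillin/streptomycin at 37 °C, 5% CO2. Plated in triplicate, then treated with a concentration series for 72 h. Viability read by MTT. IC50 calculated from dose-response curves.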

HepG2 = assay: Antiproliferative activity against human HepG2 cells assessed as reduction in cell viability incubated for 72 hrs by MTT assay; assay type: functional, cell-based
ASPC1 [3] = assay: Inhibition of colony formation in human AsPC1 cells incubated for 9 to 18 days by crystal violet staining based assay; assay type: functional, cell-based
How it was run: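 Cells are seeded per well at the line-specific density: BXPC-3 750, PANC-1 500, AsPC-1 2200, MIAPaCa-2 500. Compound at several concentrations is added after 24 h. Incubation runs 9–18 days (BXPC-3 18 days, PANC-1 14 days). Cells are then fixed with 4% paraformaldehyde and stained with crystal violet, and colonies of more than 50 cells are counted.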

BXPC-3 [4] = assay: Antiproliferative activity against human BxPC3 cells at 3.3 to 10 uM incubated for 24 hrs by EdU incorporation assay; assay type: functional, cell-based
How it was run: (§1)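 Cells seeded per well at 8000 (BXPC-3) or 4600 (PANC-1), then treated with a concentration series for 24 h. EdU incorporation detected with an EdU-Apollo kit, with Hoechst counterstain. EdU-positive cells counted by high-content imaging across 10 fields.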

PANC-1 [5] = assay: Antiproliferative activity against human PANC1 cells at 3.3 to 10 uM incubated for 24 hrs by EdU incorporation assay; assay type: functional, cell-based; how it was run: as §1
PANC-1 [6] = assay: Induction of cell cycle arrest in human PANC1 cells assessed as increase in accumulation at G2 phase incubated for 48 hrs by propidium iodide staining based flow cytometry; assay type: functional
How it was run: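 PANC-1 and BXPC-3 cells in 6-well plates treated with a concentration series for 48 h. Stained with 50 µg/mL propidium iodide for 30 min in the dark. DNA content analysed by flow cytometry for cell-cycle phase distribution.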

BXPC-3 [7] = assay: Induction of apoptosis in human BxPC3 cells incubated for 48 hrs by propidium iodide and Annexin V-FITC staining based flow cytometry; assay type: functional, cell-based
How it was run: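 PANC-1 and BXPC-3 cells seeded in 6-well plates and treated with a concentration series for 48 h. Stained with Annexin V-FITC and propidium iodide for 10 min in the dark. Annexin V+ populations measured by flow cytometry.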

[8] = molecular target: T1, NAD-dependent protein deacylase sirtuin-6; assay: […] in human BxPC3 cells assessed as reduction in H3K9ac levels incubated for 72 hrs by Western blot analysis; assay type: cell-based; conditions: BXPC-3
How it was run: (§2)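 Cells incubated 72 h with various compound concentrations; whole-cell RIPA lysates with protease inhibitors, BCA-normalised, separated on 12% SDS-PAGE, transferred to PVDF, blocked in 5% milk or BSA. Probed 10 h at 4 °C with antibodies to SIRT6, acetyl-H3K9/K18/K56, total H3, Lin28b, Myc, IGF2BP3, β-actin; HRP secondary, chemiluminescent detection.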

[9] = molecular target: T1, NAD-dependent protein deacylase sirtuin-6; assay: […] in human BxPC3 cells assessed as reduction in H3K56ac levels incubated for 72 hrs by Western blot analysis; assay type: cell-based; conditions: BXPC-3; how it was run: as §2
[10] = molecular target: T1, NAD-dependent protein deacylase sirtuin-6; assay: […] in human BxPC3 cells assessed as reduction in IGF2BP3 expression levels at 25 uM incubated for 72 hrs by Western blot analysis; assay type: cell-based; conditions: BXPC-3; how it was run: as §2
PANC-1 [11] = assay: Antitumor activity against human PANC1 cells xenografted in BALB/c nude mouse assessed as slowing of tumor growth at 100 to 150 mg/kg/day, po for 30 days; assay type: functional, organism-based
How it was run: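 Female BALB/c nude mice, 6-8 weeks old, injected subcutaneously in the right flank with 5×10^6–1×10^7 PANC-1 cells. At 130-150 mm³, mice randomized into 4 groups (n = 6) and dosed orally once daily for 30 days against vehicle. Tumor volume followed over time. Inhibition rate assessed against control.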

[12] = Toxicity in BALB/c nude mouse xenografted with human PANC1 cells assessed as induction of body weight loss at 100 to 150 mg/kg/day, po for 30 days; assay type: organism-based, PANC-1; conditions: in vivo, 720 h
How it was run: (§3)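 Female BALB/c nude mice, 6–8 weeks old, received 5×10⁶–1×10⁷ PANC-1 cells subcutaneously in the right flank. Once tumors reached 130–150 mm³, mice were randomized (n = 6) to vehicle or 100 or 150 mg/kg/d given orally for 30 days. Body weight and toxicity were monitored against the vehicle group.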

[13] = Toxicity in BALB/c nude mouse xenografted with human PANC1 cells assessed as induction of toxicity symptoms at 100 to 150 mg/kg/day, po for 30 days; assay type: organism-based, PANC-1; conditions: in vivo, 720 h; how it was run: as §3
PANC-1 [14] = assay: Antitumor activity against human PANC1 cells xenografted in BALB/c nude mouse assessed as inhibition of tumor cell proliferation by measuring reduction in Ki67+ cells at 150 mg/kg/day, po for 30 days by IHC analysis; assay type: functional, organism-based
How it was run: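 PANC-1 subcutaneous xenografts in female BALB/c nude mice dosed orally for 30 days. Tumor tissue taken and stained by immunohistochemistry for Ki-67-positive cells, compared with vehicle.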

[15] = Cmax in Sprague-Dawley rat at 10 mg/kg, po after 0.083 to 24 hrs by LC-MS/MS analysis; assay type: ADME, organism-based; parameters: dose 10 mg/kg, route oral; conditions: in vivo
How it was run: (§4)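 Male Sprague-Dawley rats, 6-8 weeks old. Dosing solution of 10 (PO) or 2 (IV) mg/mL in 5% DMSO, 10% Solutol and 85% saline, pH 7. Blood taken by cardiac puncture at 0.083–24 h (PO) or 0.25–24 h (IV). Plasma levels measured by LC-MS/MS. Values are mean ± SD, n = 3.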

[16] = Oral bioavailability in Sprague-Dawley rat at 10 mg/kg after 0.083 to 24 hrs by LC-MS/MS analysis; assay type: ADME, organism-based; conditions: in vivo
How it was run: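 Male Sprague-Dawley rats, 6–8 weeks old, received a single dose of 10 mg/kg p.o. or 2 mg/kg i.v. The vehicle was 5% DMSO, 10% Solutol and 85% saline at pH 7. Blood was taken by cardiac puncture at 0.083–24 h (p.o.) or 0.25–24 h (i.v.), and plasma was measured by LC-MS/MS. Values are mean ± SD, n = 3.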

[17] = AUC (0 to infinity) in Sprague-Dawley rat at 2 mg/kg, iv after 0.25 to 24 hrs by LC-MS/MS analysis; assay type: ADME, organism-based; parameters: dose 2 mg/kg, route intravenous, time infinity; conditions: in vivo; how it was run: as §4
Histone deacetylase 2 = Histone deacetylase 2 (Homo sapiens, UniProt Q92769); assay: Inhibition of HDAC2 (unknown origin) by FDL assay
How it was run: (§5)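 Selectivity testing by FDL assay at concentrations up to 200 µM. SIRT1-2 assays run by an outside contract provider. Values reported as IC50.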

Histone deacetylase 3 = Histone deacetylase 3 (Homo sapiens, UniProt O15379); assay: Inhibition of HDAC3 (unknown origin) by FDL assay; how it was run: as §5
Histone deacetylase 5 = Histone deacetylase 5 (Homo sapiens, UniProt Q9UQL6); assay: Inhibition of HDAC5 (unknown origin) by FDL assay; how it was run: as §5
Histone deacetylase 5, sequence (Q9UQL6 whole entry): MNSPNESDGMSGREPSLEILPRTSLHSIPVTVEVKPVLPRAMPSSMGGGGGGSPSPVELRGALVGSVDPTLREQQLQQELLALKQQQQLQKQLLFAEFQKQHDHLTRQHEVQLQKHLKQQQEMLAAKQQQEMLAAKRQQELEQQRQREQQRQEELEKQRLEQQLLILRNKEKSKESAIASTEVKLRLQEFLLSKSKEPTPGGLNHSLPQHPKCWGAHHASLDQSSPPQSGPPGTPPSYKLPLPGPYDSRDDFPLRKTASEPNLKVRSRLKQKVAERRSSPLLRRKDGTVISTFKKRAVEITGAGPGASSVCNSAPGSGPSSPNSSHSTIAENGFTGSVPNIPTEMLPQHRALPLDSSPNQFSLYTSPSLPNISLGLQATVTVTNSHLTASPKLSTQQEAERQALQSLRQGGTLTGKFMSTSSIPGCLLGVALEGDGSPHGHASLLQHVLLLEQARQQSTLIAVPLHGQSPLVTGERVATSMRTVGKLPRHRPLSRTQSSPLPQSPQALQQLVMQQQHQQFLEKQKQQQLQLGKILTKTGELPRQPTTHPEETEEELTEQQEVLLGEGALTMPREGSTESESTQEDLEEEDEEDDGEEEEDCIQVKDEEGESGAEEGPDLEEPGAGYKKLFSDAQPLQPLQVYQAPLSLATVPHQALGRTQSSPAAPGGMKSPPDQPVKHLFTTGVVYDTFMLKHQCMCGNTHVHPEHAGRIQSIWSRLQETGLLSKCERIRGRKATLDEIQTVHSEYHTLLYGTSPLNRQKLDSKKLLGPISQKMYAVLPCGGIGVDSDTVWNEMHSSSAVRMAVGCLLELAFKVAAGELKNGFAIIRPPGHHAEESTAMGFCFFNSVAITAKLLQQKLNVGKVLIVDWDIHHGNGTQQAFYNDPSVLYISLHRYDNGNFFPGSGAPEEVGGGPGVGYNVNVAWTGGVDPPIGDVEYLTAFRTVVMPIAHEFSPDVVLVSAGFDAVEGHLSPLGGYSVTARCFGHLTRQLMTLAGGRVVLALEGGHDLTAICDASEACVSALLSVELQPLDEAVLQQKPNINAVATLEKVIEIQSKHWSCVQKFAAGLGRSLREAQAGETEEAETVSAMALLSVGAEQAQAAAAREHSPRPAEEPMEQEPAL

T1 sequence (Q8N6T7 whole entry): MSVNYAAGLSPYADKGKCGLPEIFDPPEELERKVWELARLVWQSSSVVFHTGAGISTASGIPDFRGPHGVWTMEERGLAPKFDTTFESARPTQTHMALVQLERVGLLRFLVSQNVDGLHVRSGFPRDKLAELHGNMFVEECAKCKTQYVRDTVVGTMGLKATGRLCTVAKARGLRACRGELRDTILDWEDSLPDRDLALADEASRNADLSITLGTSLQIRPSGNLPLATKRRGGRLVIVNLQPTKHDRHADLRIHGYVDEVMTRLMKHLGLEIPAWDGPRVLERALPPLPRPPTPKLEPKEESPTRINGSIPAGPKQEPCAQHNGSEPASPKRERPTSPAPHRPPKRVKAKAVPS
Histone deacetylase 3, sequence (O15379 whole entry): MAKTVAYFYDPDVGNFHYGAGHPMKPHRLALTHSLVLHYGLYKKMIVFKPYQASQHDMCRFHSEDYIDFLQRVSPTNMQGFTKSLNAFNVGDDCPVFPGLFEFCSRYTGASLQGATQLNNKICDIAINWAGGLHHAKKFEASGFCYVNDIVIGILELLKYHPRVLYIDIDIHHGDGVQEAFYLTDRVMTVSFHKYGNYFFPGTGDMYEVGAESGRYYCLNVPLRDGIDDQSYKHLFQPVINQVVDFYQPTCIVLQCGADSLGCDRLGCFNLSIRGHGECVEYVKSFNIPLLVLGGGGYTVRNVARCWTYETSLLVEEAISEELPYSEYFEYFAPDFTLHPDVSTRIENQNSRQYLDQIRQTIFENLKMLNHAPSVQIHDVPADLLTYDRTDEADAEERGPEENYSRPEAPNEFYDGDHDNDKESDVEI
Histone deacetylase 2, sequence (Q92769 whole entry): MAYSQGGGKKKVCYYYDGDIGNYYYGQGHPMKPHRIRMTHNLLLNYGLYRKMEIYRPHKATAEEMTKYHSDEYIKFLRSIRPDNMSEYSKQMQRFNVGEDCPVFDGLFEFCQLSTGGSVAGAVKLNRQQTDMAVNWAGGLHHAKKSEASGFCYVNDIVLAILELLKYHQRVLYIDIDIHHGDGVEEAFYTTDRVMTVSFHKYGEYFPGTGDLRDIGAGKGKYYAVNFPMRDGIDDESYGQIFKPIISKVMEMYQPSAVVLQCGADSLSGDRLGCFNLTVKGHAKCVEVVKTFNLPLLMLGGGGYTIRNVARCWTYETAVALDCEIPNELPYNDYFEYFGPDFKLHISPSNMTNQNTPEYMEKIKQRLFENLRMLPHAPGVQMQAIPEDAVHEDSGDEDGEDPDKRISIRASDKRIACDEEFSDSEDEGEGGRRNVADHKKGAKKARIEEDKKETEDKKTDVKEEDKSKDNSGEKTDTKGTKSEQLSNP

O=C(NC(c1ccccc1)c1ccccc1)c1cc(-c2cc3ccccc3o2)nc2ccccc12
EC1.5 [1]: 0.49 µM
pEC50 [1]: 5.26
Activity (ASPC1 [2]): Dose-dependent effect
pIC50 (ASPC1 [2]; ASPC1, 72 h): 5.02
Activity (HepG2): Active
inhibition (ASPC1 [3]): Dose-dependent effect
Activity (BXPC-3 [4]): Active
Activity (PANC-1 [5]): Active
Activity (PANC-1 [6]): Dose-dependent effect
Activity (BXPC-3 [7]): Dose-dependent effect
inhibition [8]: Dose-dependent effect
inhibition [9]: Dose-dependent effect
inhibition [10]: Active
Activity (PANC-1 [11]): Dose-dependent effect
Activity [12]: Non-Toxic
Activity [13]: Non-Toxic
Activity (PANC-1 [14]): Active
Cmax [15]: 98.5 ng/mL
bioavailability [16]: 4.24%
AUC [17]: 3381.49 ng·mL·h
pIC50 (Histone deacetylase 2): < 3.70
pIC50 (Histone deacetylase 3): < 3.70
pIC50 (Histone deacetylase 5): < 3.70
